High-throughput results as filed in PubChem.
The full list was thinned out, with hits kept by preference.
Pyk2 oligo antag: Pyk2 (human) oligomerization antagonism; Q14289; Q293 cells, Pyk2 FERM NanoBiT luminescence; stronger effect = lower value; z-score (the deposit names both 25 µM and 10 µM); 99,000 tested, 0.83% active;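 active = Z-score of -3 or lower, scaled per plate to the spread of control and sample wells; inactive = z-score above -3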;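 note: negative z-score means lost luminescence so less FERM oligomerization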
Lung fibro prol: blocks proliferation of human lung fibroblasts | LL 47 human lung fibroblast viability, ATP luminescence; stronger effect = lower value | AID 719 | viability, % at 10 µM | 85,000 tested, 1.1% active;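 active = viability at or below 50% in the single dose screen; inactive = viability above 50%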;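 note: compound exposure lasted 72 h before the ATP readout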
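material = human LL 47 lung fibroblast cells | dosing = compounds added from tenfold dosing solution, 0.1% DMSO final | timing = overnight cell rest, 72 h compound treatment at 37 °C | measured by = CellTiter-Glo luminescence measuring cellular ATP | evaluation = % viability versus median cells-only luminescence | control set = cell-only wells, no compound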
HCT116 PTEN-null: suppresses growth of cells with PTEN deletion; HCT116 PTEN-null viability, CellTiter-Glo, 60 h; stronger effect = lower value; viability, % at 10 µM; 140,000 tested, 1.2% active; AID 827;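 active = viability at or below a set limit, 4 SD under the median of all tested compounds, cut at about 3.7% in these data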;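 note: PTEN knockout HCT116 line with beta catenin targeted HCT116 as companion control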
HCT116 bCat-KO: beta-catenin-lacking colon tumor cell growth suppression; HCT116 beta-catenin knockout viability, CellTiter-Glo, 60 h; stronger effect = lower value; viability, % at 10 µM; 140,000 tested, 1.5% active; AID 818;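 active = viability at or under a set limit, the compound median less 4 SD, cut at about 6% in these data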
H69AR inhibit: growth inhibitors of human H69AR lung tumor cells | H69AR lung tumor viability, ATP luminescence, 72 h; stronger effect = lower value | 85,000 tested, 6% active | viability, % at 10 µM;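 active = viability at or below 40%; inactive = viability above 40%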;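 note: multidrug resistant small cell line overexpressing MRP-1 efflux transporter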
HUVEC prolif 384: blocks proliferation of human endothelial cells | 86,000 tested, 1.1% active | viability, % at 10 µM (by protocol) | HUVEC proliferation, CellTiter-Glo luminescence, 72 h; stronger effect = lower value;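 active = viability at or below 30%; inactive = viability above 30%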
Large screens that a line does not name were inactive.

CN(C)CC/C=C1/c2ccccc2Sc2c(O)cc(Cl)cc21	H69AR inhibit 6.3
COc1cc(CNCc2ccccn2)ccc1OCC(N)=O	none (no result: Lung fibro prol, H69AR inhibit, HUVEC prolif 384)
COc1cc(OC)cc(-c2nc3cc(C)ccc3o2)c1	H69AR inhibit 31
Cc1c(C=O)c(C=O)c(C)n1Cc1ccccc1	Lung fibro prol 47.8, H69AR inhibit 38.5
CC(=O)Nc1ccc2nc(-c3cccs3)[nH]c2c1	none
Cn1c[n+](C)cc1-c1ccc(/C(N)=N/O)cc1	none (no result: Pyk2 oligo antag, Lung fibro prol, H69AR inhibit, HUVEC prolif 384)
CCN(CC)C(=O)C(=O)c1cccn1-c1cccc(-n2cccc2C(=O)C(=O)N(CC)CC)c1C#N	none
CN1CCN(c2ccc(Cl)cc2NC(=O)C2COc3ccccc3O2)CC1 (stereo not drawn)	H69AR inhibit 30.4
O=S(=O)(Nc1ccc(-n2cccc2)cc1)c1ccccc1	none (no result: Lung fibro prol, H69AR inhibit, HUVEC prolif 384)
COc1ccc(CN(C(=O)CSc2nnc(-c3c[nH]c4ccccc34)o2)c2ccc(F)cc2)cc1OC	Pyk2 oligo antag -4.2, H69AR inhibit 11.1, HUVEC prolif 384 18.0
Cc1ccc(NC(=O)CCC(=O)OCc2ccc(Br)cc2)cc1	none (no result: Pyk2 oligo antag, Lung fibro prol, H69AR inhibit, HUVEC prolif 384)
COc1cc(NC(=O)c2cccs2)c(C(=O)OCC(=O)NCc2ccccc2)cc1OC	H69AR inhibit 6.7, HUVEC prolif 384 19
O=C(CC1CCCCC1)c1c(O)c2ccccc2oc1=O	HUVEC prolif 384 3.2
COc1ccc(C)cc1NS(=O)(=O)c1ccc(Br)s1	H69AR inhibit 21.7
N#Cc1c(NC(=O)CSc2nc(N)cc(=O)[nH]2)sc2c1CCCCCC2	none
CCOC(=O)c1sc(NC(=O)CSc2nc3c(cc2C#N)CCCCCC3)c(C#N)c1C	Pyk2 oligo antag -3.38 (no result: H69AR inhibit)
CCCCn1c(=N)n(CC(=O)c2ccco2)c2ccccc21	none
COc1ccccc1CC(=O)Nc1ccc(-c2noc(COc3ccc(Cl)c(C)c3)n2)cc1	H69AR inhibit 29.9
CC(C)CNC1=C(C(=S)Nc2ccccc2)C(=O)CC(C)(C)C1	none (no result: Pyk2 oligo antag, Lung fibro prol, H69AR inhibit, HUVEC prolif 384)
Cc1ccc(-c2nnn(CC(=O)Nc3ccc(S(=O)(=O)N4CCC(C)CC4)cc3)n2)cc1	H69AR inhibit 21.4
N#Cc1c(NC(=O)CSc2nnnn2C2CCCC2)sc2c1CCCC2	H69AR inhibit 7.7
CCOc1ccccc1Nc1nc(-c2sc(NC(=O)c3ccc([N+](=O)[O-])cc3)nc2C)cs1	HCT116 PTEN-null 1.5, HCT116 bCat-KO 0.8 (no result: Pyk2 oligo antag, Lung fibro prol, H69AR inhibit, HUVEC prolif 384)
CCOC(=O)c1ccc(NS(=O)(=O)N2CCCCCC2)cc1	Pyk2 oligo antag -3.1
C/C(CC(C)(C)C1CCCCC1)=N\NC(N)=S	HCT116 bCat-KO 4.6, H69AR inhibit 24.0
O=C(NCc1ccco1)C1CCN(C(=O)c2cc3sccc3n2Cc2ccc(Cl)cc2)CC1	HCT116 bCat-KO 5.7
CCc1ccc2nc(Nc3nc(COC)cc(=O)[nH]3)nc(C)c2c1	none (no result: Lung fibro prol, H69AR inhibit, HUVEC prolif 384)
Cc1ccc(NC(=O)c2cc(-n3cnnc3)ccc2Cl)cc1	none
CCC1CCCCN1C(=O)CSc1nnc(-c2c[nH]c3ccccc23)o1 (stereo not drawn)	H69AR inhibit 34.5
O=C(Nc1cccc(S(=O)(=O)N2CCCCC2)c1)Nc1ccc(Cl)cc1Cl	HCT116 PTEN-null 1.4, HCT116 bCat-KO 1.5 (no result: Pyk2 oligo antag, Lung fibro prol, H69AR inhibit, HUVEC prolif 384)
CCOC(=O)C1CCN(c2nc3ccccc3nc2C(C#N)C(=O)OCCOC)CC1 (stereo not drawn)	none
CCOc1ccccc1-c1nc(-c2ccc(NC(=O)Cc3ccccc3OC)cc2)no1	none
CCSc1ncnc2sc(C)c(C)c12	none (no result: Pyk2 oligo antag, Lung fibro prol, H69AR inhibit, HUVEC prolif 384)
C[C@@H](C(=O)N[C@H](C(=O)O)c1ccccc1)n1nnc2ccccc2c1=O	none (no result: Pyk2 oligo antag, Lung fibro prol, H69AR inhibit, HUVEC prolif 384)
Cc1cccc(C(=O)O/N=C(\N)Cc2ccc([N+](=O)[O-])cc2)c1	H69AR inhibit 3.6
O=c1cnnc(SCCc2ccccc2)[nH]1	none
Cc1cc(C)c(S(=O)(=O)N2CCCOC2CNC(=O)C(=O)NCCc2c[nH]c3ccccc23)c(C)c1 (stereo not drawn)	none (no result: Pyk2 oligo antag, Lung fibro prol, H69AR inhibit, HUVEC prolif 384)
O=C(Nc1ccc(-c2nc3ccccc3[nH]2)cc1)c1ccc2c(c1)OCO2	HCT116 PTEN-null 2.5, HCT116 bCat-KO 2.6 (no result: Lung fibro prol, H69AR inhibit, HUVEC prolif 384)
CN(c1ccccc1C(=O)O)S(C)(=O)=O	none
CN(Cc1ccccc1)C(=O)c1ccccc1Br	none (no result: Pyk2 oligo antag, Lung fibro prol, H69AR inhibit, HUVEC prolif 384)
C/C(CC1CC(C)OC1=O)=N\NC(N)=S (stereo not drawn)	none (no result: Pyk2 oligo antag, Lung fibro prol, H69AR inhibit, HUVEC prolif 384)
Cn1c(=O)c2c(nc(Oc3ccc4c(c3)OCO4)n2Cc2ccc(F)cc2)n(C)c1=O	none (no result: Lung fibro prol, H69AR inhibit, HUVEC prolif 384)
Cc1ccc(Oc2ccc(NC(=O)c3ccco3)cc2)cc1	none
N#Cc1cc2c(nc1SCC(=O)Nc1sc3c(c1C#N)CCC3)CCCCC2	H69AR inhibit 19.6
N#Cc1cc2c(nc1SCC(=O)Nc1sc3c(c1C#N)CCC3)CCCC2	H69AR inhibit 7.2
N#Cc1sc2nc(N3CCCCC3)c3c(c2c1N)CCCC3	H69AR inhibit 23, HUVEC prolif 384 7.4
Cc1ccc(NC2=Nc3ccccc3N3C2=Nc2c(c(C)nn2-c2ccccc2)C3c2ccc(O)c(O)c2)cc1 (stereo not drawn)	Lung fibro prol 36.8, HCT116 PTEN-null 1.1, HCT116 bCat-KO 1.2, H69AR inhibit 16.1, HUVEC prolif 384 15.4
COc1ccc([N+](=O)[O-])cc1C1NN=C(c2ccccc2O)S1 (stereo not drawn)	H69AR inhibit 27.5
Cc1cc(-c2ccccc2)n2ncc(C#N)c2n1	none (no result: Pyk2 oligo antag)
S=C(Nc1ccccc1)c1ccccn1	H69AR inhibit 1.2
O=C(CSc1ccccc1)Nc1ccc(-c2nc3ccccc3[nH]2)cc1	none (no result: Pyk2 oligo antag, Lung fibro prol, H69AR inhibit, HUVEC prolif 384)
CCOc1c(Br)ccc2c1sc1nc[nH]c(=O)c12	HUVEC prolif 384 25.7
COc1ccccc1CC(NC(C)=O)C(=O)NC1CCN(C(=O)c2ccc([N+](=O)[O-])cc2)CC1 (stereo not drawn)	none (no result: Pyk2 oligo antag, Lung fibro prol, H69AR inhibit, HUVEC prolif 384)
CC1(C)CC(=O)C(C2(O)C(=O)N(Cc3ccccc3)c3ccccc32)CO1 (stereo not drawn)	H69AR inhibit 17.0
Cc1cc(C(=O)OCc2nnc(-c3ccccc3)o2)c(C)n1-c1ccccc1	none
COc1cc(NC(=O)Cn2nc(Cc3cccnc3)c3ccccc3c2=O)cc(OC)c1OC	none (no result: Pyk2 oligo antag)
